Experiments:
[1] = Cytotoxicity against human SH-SY5Y cells after 72 hrs by MTT assay; assay type: cell-based
Summary of the method: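 SH-SY5Y neuroblastoma cells grown in DMEM with 2 mM L-glutamine, streptomycin/penicillin, 1 mM non-essential amino acids, 10% heat-inactivated FBS, 37 °C, 5% CO2. Seeded 2000 cells/well, serum-starved 24 h to synchronise, then exposed to various compound concentrations (<0.1% DMSO) for 72 h; growth read by colorimetric MTT assay; CC50 reported.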

[2] = biological target: Adenosine receptor A2a (Homo sapiens, UniProt P29274); experiment: Displacement of [3H]-[…] from human adenosine A2A receptor expressed in HEK293 cells after 1 hr by scintillation counting; assay type: cell-based
Adenosine receptor A2a, sequence (P29274 whole entry): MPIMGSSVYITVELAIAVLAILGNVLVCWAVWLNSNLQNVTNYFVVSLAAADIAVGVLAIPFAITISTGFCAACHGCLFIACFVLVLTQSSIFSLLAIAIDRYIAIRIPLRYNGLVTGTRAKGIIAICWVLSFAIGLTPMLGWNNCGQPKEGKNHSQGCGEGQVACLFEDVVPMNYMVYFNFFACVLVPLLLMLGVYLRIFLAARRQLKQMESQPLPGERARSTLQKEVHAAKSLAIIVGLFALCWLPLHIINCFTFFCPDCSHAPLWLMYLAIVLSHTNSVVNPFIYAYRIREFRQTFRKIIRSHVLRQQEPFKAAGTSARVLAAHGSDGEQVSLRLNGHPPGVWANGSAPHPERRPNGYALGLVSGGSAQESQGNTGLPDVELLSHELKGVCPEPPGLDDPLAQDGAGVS

| SMILES | CC50 at 72 h [1] | Ki [2] |
| --- | --- | --- |
| CCCCCCN1C[C@@H]2Cc3ccccc3CN2C1=N | > 100 µM | > 200 µM |
| N=C1N[C@@H](Cc2ccc(F)cc2)CN1Cc1ccccc1 | > 100 µM | > 200 µM |
| N=C1N[C@@H](Cc2ccc(O)cc2)CN1Cc1ccccc1 | > 100 µM | > 200 µM |
| C[C@H]1CN(Cc2ccccc2)C(=N)N1 | > 100 µM | > 200 µM |
| N=C1N(CCN2CCOCC2)C[C@@H]2Cc3ccccc3CN12 | > 100 µM | > 200 µM |
| N=C1N(CCCCc2ccccc2)C[C@@H]2Cc3ccccc3CN12 | > 100 µM | 35 µM |
| N=C1N(CCc2ccccn2)C[C@@H]2Cc3ccccc3CN12 | > 100 µM | > 200 µM |
| N=C1N(Cc2ccccc2)C[C@@H]2Cc3ccccc3CN12 | > 100 µM | 64 µM |
| O=C1[C@@H]2Cc3ccccc3CN2C(=O)N1Cc1ccccc1 | > 100 µM | 44 µM |
| N=C1N[C@@H](Cc2ccccc2)CN1Cc1ccccc1 | > 100 µM | > 200 µM |
| COc1ccc(C[C@H]2CN(Cc3ccccc3)C(=N)N2)cc1 | > 100 µM | > 200 µM |
| N=C1N(Cc2ccccc2)C[C@@H]2CCCCN12 | > 100 µM | > 200 µM |
| CN1C(=N)N(Cc2ccccc2)CC1Cc1ccccc1 (racemic) | > 100 µM | > 200 µM |

From ChEMBL document CHEMBL3739367, “Design and synthesis of fused tetrahydroisoquinoline-iminoimidazolines” (Eur J Med Chem, 2015)
